Measurements pooled from the literature.
Each line is one published result; the experiments were not run side by side.
Target: Mitogen-activated protein kinase 10 (MAPK10, Homo sapiens, UniProt P53779)

Structure (SMILES) | test | setting | endpoint | value
C[C@H]1CC[C@H](n2c3cnccc3c3cnc(Nc4ccc5c(n4)CCN(C(=O)CO)C5)nc32)CC1 | cell-free assay | 1 µM | remaining signal | 2.6%
CO[C@@H]1[C@H](N(C)C(=O)c2ccccc2)C[C@H]2O[C@]1(C)n1c3ccccc3c3c4c(c5c6ccccc6n2c5c31)C(=O)NC4 | enzyme activity, inhibitor | 1 µM | inhibition | 33%
CN1CCN(C(=O)c2ccc(NC(=O)Nc3ccc(N(C)c4ccnc(Nc5ccc(CS(C)(=O)=O)cc5)n4)cc3)cc2)CC1 | binding | 1 µM | remaining binding | 8.6%
C=CC(=O)N1CCC([C@@H]2CCNc3c(C(N)=O)c(-c4ccc(Oc5ccccc5)cc4)nn32)CC1 | enzyme activity, inhibitor | 1 µM | inhibition | 25%
C#Cc1cnc(Nc2ccnc(CO)c2)nc1Nc1ccccc1S(C)(=O)=NC#N (stereo not shown) | cell-free assay | 1 µM | remaining signal | 91%
CCCCC(=O)Nc1ccc(-c2ccc3ncn(CCC)c(=O)c3c2)cn1 | binding, competition with immobilised ligand | 0.5 µM | remaining binding | 80%
N#Cc1ccc(NC(=O)Nc2ccccc2)cc1 | cell-free assay, competition with immobilised ligand | 25 µM | remaining binding | 65%
COc1ccc2oc(-c3ccc4nc(N)oc4c3)c/c(=N\c3ccccc3NC(=O)CCN)c2c1 | binding | 1 µM | remaining binding | 113%
C1=C/COCc2cc(ccc2OCCN2CCCC2)Nc2nccc(n2)-c2cccc(c2)COC/1 | cell-free assay | 0.1 µM | remaining signal | 33%
C#Cc1cc(-c2cc(Nc3nc(N[C@@H](C)c4ccc(F)cn4)ncc3Cl)n[nH]2)ccc1C=O | enzyme activity, inhibitor | 0.2 µM | inhibition | 6.29%
